STAT3 activator: activators of IL-6 induced STAT3 signaling | U3A cells, IL-6 STAT3-luciferase reporter, luminescence; 100% = signal with IL-6 EC80 alone | activation (% of control), % at 5.6 µM | 190,000 compounds, 0.91% hits | AID 871;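 active = activation above the screen-wide mean of compound activation plus 3 SD, cut at about 130% in these data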;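 also: 0% = background luminescence of wells with medium and substrate only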
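Assay system – human STAT1-deficient U3A cells with stable STAT3-luciferase reporter · Also added – IL-6 (33 ng/mL) · Schedule – compound 1 h, then IL-6 6 h at 37 °C · Technique – reporter luminescence signal · Evaluation – % activation versus median of IL-6-stimulated wells · Benchmarks – IL-6-only wells as 100% reference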
AHR act: activators of human aryl hydrocarbon receptor. P35869. AHR-responsive luciferase reporter cells, luminescence. activation, % at 5 µM. 320,000 compounds, 2.5% hits; in the data active = activation above about 47%;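 also: 0% = vehicle wells and 100% = reference agonist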
PolyA inhibitor: yeast polyadenylation inhibition | AID 1875 | S. cerevisiae SKY197-pL101 polyadenylation reporter, beta-gal luminescence; efflux-impaired pdr1/pdr3 knockout yeast; score 100 = 6 SD above DMSO | 300,000 compounds, 0.02% hits | activity score, % at 12 µM;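 active = lowest replicate activity score at least 50, where 100 means six control SD above control mean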;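 also: yeast exposed to compound for 9 h at 30 °C; higher score means more reporter readthrough which indicates perturbed polyadenylation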
PERK inhibitor: inhibitors of human PERK kinase | Q9NZJ5 | CHO PERK-DD fusion, SEAP luminescence translation reporter | inhibition, % at 5.6 µM | 220,000 compounds, 0.17% hits | AID 1416;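 active = inhibition above the mean inhibition of all tested compounds plus 3 SD, set separately per screening campaign, cut at about 2.9% in these data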;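 also: PERK kinase domain activated by AP20187 dimerizer at 100 nM; 0% = DMSO with dimerizer and 100% = rapamycin at 8.4 µM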
HSF1 inh: HSF1 inhibition | 300,000 compounds, 0.77% hits | AID 2098 | NIH3T3-HGL HSE-luciferase, MG132-induced, luminescence 8 h; active compounds read low | activity change, negative = inhibition, % at 7.5 µM (by protocol);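 active = more than half of replicate wells show activity change below -50%, luminescence cut by over half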;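 also: luciferase reports HSF-1 transcriptional activity via heat shock element; 0% = median of DMSO wells and -100% = zero luminescence signal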
Hsp70 activator: Hsp70 transcriptional activation, primary screen. HeLa Hsp70 promoter luciferase reporter, luminescence; scaled: vehicle 0, proteasome-inhibitor control 100%. 200,000 compounds, 0.04% hits. AID 1203. activation, % at 10 µM;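 active = activation above the mean across all tested compounds plus 3 SD, cutoff set per campaign, cut at about 5.5% in these data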;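 also: 100% = MG132 at 30 µM as the positive control and 0% = DMSO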
* hit, by the source's call; x = not tested or not shown. Rows were chosen to be rich in hits. Some 3.6% of all compounds tested hit in one or more screens of this group.

SMILES | STAT3 activator | AHR act | PolyA inhibitor | PERK inhibitor | HSF1 inh | Hsp70 activator
O=C(O)c1ccc([N+](=O)[O-])c(CS(=O)(=O)c2ccccc2)c1 | x | 0 | -3 | x | 0 | x
CCOc1ccc(N2CC(C(=O)NC3=NCCS3)CC2=O)cc1 (configuration not stated) | 111 | 1 | -7 | 0 | -10 | 0
NNC(=O)CN1CCCc2ccccc21 | 107 | 71* | -14 | 0 | -36 | 0
O=C(Nc1ccccc1O)c1ccccc1O | 90 | 131* | 0 | 0 | 12 | 0
COc1cccc(NC(=O)c2cc3ccccc3o/c2=N\O)c1 | x | 0 | 4 | x | 44 | x
CCOc1ccc(NC(=O)c2ccc(NC(=S)NC3CCCCC3)cc2)cc1 | 88 | 0 | 0 | 0 | 16 | 0
Cc1c(C(c2ccc(C(=O)O)cc2)c2c(C)n(C)n(-c3ccccc3)c2=O)c(=O)n(-c2ccccc2)n1C | x | 1 | -4 | x | -2 | x
CCOc1ccc(NC(=O)c2ccccc2NC(=O)c2cccnc2)cc1 | x | 17 | 2 | x | -4 | x
Cc1ccnc(SCC(=O)NC2CCCCCC2)n1 | x | -2 | -17 | x | 2 | x
Cc1cc(N=Cc2c(O)ccc3ccccc23)no1 | 135* | 18 | 16 | 0 | -6 | 0
CNC(=O)C1CC(=O)N(CCc2ccc(C)cc2)C1 (configuration not stated) | x | 2 | 10 | x | -2 | x
CC(C)CC(=O)N1CCN(c2ccc([N+](=O)[O-])c(NCc3ccccc3)c2)CC1 | 100 | 48* | -11 | 0 | 7 | 0
COc1cccc(/C=N/NC(=O)C(=O)N2CCCC2)c1OC | 97 | -1 | -1 | 3.1* | 0 | 0
Cc1ccccc1OCCNc1cc(N2CCNCC2)ccc1[N+](=O)[O-] | 96 | 16 | -3 | 0 | 5 | 0
CN(C)c1nc2ccccc2c(N)c1-c1ccccc1 | 109 | 55* | x | 0 | x | 0
CCOc1ccc(Cl)cc1S(=O)(=O)N1CCC(C(=O)NCC2CCCO2)CC1 (configuration not stated) | x | 2 | 16 | x | -2 | x
CC(=O)c1ccc(Nc2nc(-c3cccnc3)cs2)cc1 | x | x | -2 | x | 14 | x
c1ccc(-n2nnnc2Oc2ccc(-c3nnco3)cc2)cc1 | 102 | 0 | -5 | -1 | -70* | 0
COc1ccccc1NC(=O)CSc1nnc(-c2ccoc2C)n1C | x | -1 | -5 | x | 0 | x
CCSc1ccccc1-c1nc(-c2ccncc2)no1 | x | 65* | -50 | x | 19 | x
CCc1ccc(Nc2cnn(-c3nc4ccccc4s3)c(=O)c2Cl)cc1 | 105 | 49* | -14 | 0 | -7 | 0
COc1ccc(NC2=NCCCCC2)cc1 | x | 2 | 10 | x | -6 | x
COc1cc(/C=N/NC(=O)c2cc(-c3ccccc3)sc2N)cc(OC)c1OC | x | 49* | 12 | -2 | 5 | x
CC(NC(=O)CCc1nnc(CCCc2ccccc2)o1)c1ccccc1 (configuration not stated) | 105 | 6 | -12 | 2 | 9 | 0
COc1cccc(-n2c(SCC(=O)NCC3CCCO3)nc3c(c2=O)SCC3)c1 (configuration not stated) | x | 3 | -10 | x | -72* | x
SMILES | STAT3 activator | AHR act | PolyA inhibitor | PERK inhibitor | HSF1 inh | Hsp70 activator
NS(=O)(=O)c1ccc(NNC(=O)c2ccccc2C(=O)O)cc1 | x | 48* | 16 | 1 | -3 | x
CC(Sc1nc2ccccc2s1)C(=O)Nc1nnc(C(C)C)s1 (configuration not stated) | 110 | 6 | 14 | 0 | -63* | 0
CC1(c2ccc(Cl)cc2Cl)NC(=O)N(CC(=O)Nc2ccc3[nH]c(=O)[nH]c3c2)C1=O (configuration not stated) | x | 1 | 10 | x | -2 | x
CC(=O)Nc1cccc(NC(=O)CSc2nnc(Cc3cccn3C)n2-c2ccc(F)cc2)c1 | 98 | -1 | 8 | 0 | -65* | 0
CCOc1cc(C(=O)N=c2sccn2C)cc(Br)c1OC | x | 55* | -28 | x | 0 | x
COc1cccc(/C=N/NC(=O)c2cnn(-c3ccccc3)c2N)c1 | x | 68* | -20 | -1 | 2 | x
Cc1cc(Nc2ccccc2)nc(N2CCOCC2)n1 | 101 | 25 | 2 | 1 | 3 | 0
O=C(O)c1ccccc1SC1CC(=O)N(c2ccc3c(c2)OCO3)C1=O (configuration not stated) | 105 | 1 | -15 | 0 | -17 | 0
OC(C#CCN1CCCCC1)(c1ccccc1)c1ccccc1 | x | -1 | 5 | x | -2 | x
Cc1ccc(-c2cc(-c3ccccc3)nc(NN)n2)cc1 | x | 66* | -15 | x | 0 | x
CC(=O)Oc1ccc(C(=O)Nc2ccccc2C(=O)Nc2ccc(C(=O)O)cc2)cc1 | x | 11 | 2 | x | 1 | x
CC(=O)N1c2ccccc2C2(O)N=C(C)SC12 (configuration not stated) | 103 | 51* | x | 1 | -1 | 0
CN(C)c1cc(-c2ccc(Cl)c(Cl)c2)oc(=O)c1Cl | x | 8 | -6 | 1 | 5 | x
Cc1ccc(S(=O)(=O)N2CCc3ccccc3C2CC(=O)O)cc1 (configuration not stated) | x | 3 | 4 | 1 | 0 | x
O=C1NC(=O)/C(=C\c2ccccc2OCc2ccc([N+](=O)[O-])cc2)N1 | 103 | 72* | 13 | -1 | 22 | 0
Cc1nnc(N2C(=O)c3cccc4cccc(c34)C2=O)s1 | 97 | 68* | -1 | 0 | -55* | -1
COc1ccc(Br)cc1C(=O)Nc1ccccc1N1CCCC1 | x | 28 | -13 | x | 14 | x
Nc1c(Cl)cc(-c2[nH]c3cc(C(=O)NCCO)ccc3c(=O)c2O)cc1Cl | x | 14 | -12 | x | 6 | x
CCc1ccc2[nH]c(O)c(N=Nc3nc(-c4ccccc4)cs3)c2c1 | 89 | 63* | -4 | 0 | -89* | 0
CC(=O)C[C@@H](O)CC(=O)[C@@H]1OC(=O)CCCCCCc2ccccc21 | x | -2 | x | x | x | x
CC1(C)Nc2ccccc2C(=O)N1c1ccc(Br)cc1 | x | 59* | 0 | x | 22 | x
O=C(/C=C/c1ccc(S(=O)(=O)N2CCOCC2)cc1)OCC(=O)c1ccc([N+](=O)[O-])cc1 | x | -1 | 5 | 1 | 9 | x
CC(C(=O)Nc1ccccc1-c1ccccc1)N(C)Cc1nc2ccccc2c(=O)[nH]1 (configuration not stated) | 102 | 1 | -6 | -1 | 10 | 0
O=C(N/N=C/c1c[nH]c2ccccc12)c1ccc2c(c1)OCCO2 | x | 48* | 11 | 2 | -43 | x
Cn1c(=O)[nH]c(=O)c2c1nc(NC1CCCC1)n2Cc1ccccc1 | x | 1 | -1 | x | -2 | x
SMILES | STAT3 activator | AHR act | PolyA inhibitor | PERK inhibitor | HSF1 inh | Hsp70 activator
CCCn1c(NC(=O)c2ccc(Br)cc2)nc2ccccc21 | 134* | 13 | -27 | 1 | -6 | 0
CC(=O)Nc1ccc(NC(=O)C2CC(=O)N(C(C)C)C2)cc1 (configuration not stated) | x | 1 | 0 | x | -3 | x
CN(C)c1cc(-c2ccc(Cl)cc2)oc(=O)c1Cl | x | 56* | -13 | -1 | -1 | x
Cc1ccc(C(=O)Nc2nccc(-c3cccs3)n2)cc1 | 83 | 71* | 20 | 0 | 5 | 0
N#Cc1c(SCC(=O)Nc2ccc(C(F)(F)F)cc2)sc2c(O)cc(=O)[nH]c12 | x | 3 | 2 | x | -1 | x
Cn1c(=O)c2c([nH]c(OCc3ccc(Cl)cc3Cl)[n+]2Cc2ccc(F)cc2)n(C)c1=O | x | -3 | 3 | 2 | 1 | x
Cc1cc(=O)oc2ccc(OCc3ccccc3)cc12 | x | 51* | -6 | x | -2 | x

Screening data as filed in PubChem.
